From the RNAGym collection of RNA variant scans (doi:10.1126/science.aae0568) come the findings set out here.

B1: tRNA (parent)
chain: GUUCCGUUGGCGUAAUGGUAACGCGUCUCCCUCCUAAGGAGAAGACUGCGGGUUCGAGUCCCGUACGGAACG

This sample holds only a part of the variants without activity.

The variants in the data set derive from B1. The experiment in a line: yeast fitness relative to wild type (ratio to wild type); higher = fitter; tRNA-Arg(CCU), competitive growth, 37 C, YPD. Summed up:
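Genotype frequency changes were the basis for Darwinian fitness relative to wild type. The frequencies came from 100-nucleotide paired-end sequencing of gene amplicons from the start population and each end population of pooled yeast strains with tRNA-Arg(CCU) gene variants at the native locus. Competition ran in YPD at 37°C for 24 hours in six replicates, genotypes needed ≥ 100 starting reads, and estimates < 0.5 were set to 0.5.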
Take C24A U64G: the yeast fitness came out at 0.68. In the case of G17C G25C C29G A36U G39A it was not above 0.5. G44A A45C G51A: the yeast fitness is not above 0.5. In the case of C5U G38A it was 1.03; in that of U8G C11G U32A C55U G67C, not above 0.5. For the variant C24G A40U G67C, the yeast fitness is not above 0.5. C5G G41C: the yeast fitness stood at 0.736. In the case of C22A C33G A43C C55A C62U it was not above 0.5; in that of A45U C55U, 0.743. In the case of U7G U8G A70U it was not above 0.5; in that of G10A C33U U59C, not above 0.5. As to U3G C24A C30U A57C A69U, the yeast fitness is not above 0.5. On to U28A C31G U35A U47A U54A, for which the yeast fitness is not above 0.5. In the case of G9A C11U C55G it was 0.601; in that of C11U G23C, 0.757; in that of C4G U16C A45G, 0.597.

Take A14G U26C: the yeast fitness amounted to 0.879. In the case of A42G U47A U53C it was not above 0.5. As to U16A U32A A40C G63C U64A C66G, the yeast fitness is not above 0.5. The value for U32A G58A A70C was 0.513; that for C11G A15U C31A G58C A70C was not above 0.5; that for C33U G41A was 0.721. For the variant C4U C27U C33A A45C U54A, the yeast fitness was not above 0.5. As for A20G C22U C31G, the yeast fitness came out at 0.626. In the case of C24U A40G C46A it was 0.723; in that of C11U C22G A36G A65U, 0.554; in that of G17C U28G U54A, not above 0.5. Turning to C31U C46G C55U, the yeast fitness is 0.542.

On to C30A G50A, for which the yeast fitness turned out to be 0.677. The value for A15G A20G A40C C46U C49A A57U A65C C66G was not above 0.5; that for G9A C46U G67C was 0.633. The value for C24G G48A G52C A57C C60U was not above 0.5; that for C46U C60A was 0.543; that for U3A C22G C29U G63C C66U was not above 0.5. In the case of C4U U16A A37U C55G, the yeast fitness is not above 0.5.

U2A U16C G68A: the yeast fitness was not above 0.5. The value for C11G C34A G58C C60G was 0.84.

In the case of G9C A36C C55U, the yeast fitness was not above 0.5. Consider A57G G68A, for which the yeast fitness was 0.944. The value for C5U A21G C27U A69U was not above 0.5; that for U2G G10C A69C was not above 0.5; that for A37U A40U G67C was 0.563. In the case of G12C C33G G44C C49U, the yeast fitness was 0.539.

As for U8A G18A C27U C31A, the yeast fitness is not above 0.5. The value for U53G G58C was 0.716; that for C5A U7C C22G C24U A37C G51C C55U U59G was not above 0.5; that for G6C A15C C31U was not above 0.5. In the case of C4U G10C C60G G67A, the yeast fitness was not above 0.5. In the case of G38A C49U it was 1.03; in that of A21U U32G, 0.808; in that of G10C C29U A69C, not above 0.5. Regarding U13C C31U C34U A40G U47A, the yeast fitness is not above 0.5. In the case of U7G C34G A36C it was 0.525; in that of C27A U53G, 0.651. In the case of G10C C55A C61U A65C G68A it was not above 0.5. Regarding C11A C29G U54A, the yeast fitness was 0.69.

In the case of G9C U13C U47G, the yeast fitness is not above 0.5. The value for C11G C29A U35G A43G A70C was not above 0.5; that for G23A C27U A45U was 0.668; that for G6A A21C A43U was 0.528. Consider U7A A40U C61G G67U, for which the yeast fitness was not above 0.5. The value for U16C A20G C29U C62U was not above 0.5; that for G18A U28C G50U was not above 0.5; that for C4G G17A A36G C46U was not above 0.5. In the case of C4G U13C C60G A65U it was not above 0.5; in that of U13C C49G, 0.896; in that of C5G U35G C49A G56A, not above 0.5. In the case of A15U G50A it was 0.708; in that of C24U G25C C61A, not above 0.5. Take U2G C46A G58C C62U: the yeast fitness was not above 0.5.

For the variant G17C C27A C61G, the yeast fitness was not above 0.5. For the variant C34G C62A, the yeast fitness stood at 0.64. The value for G9C C61U was 0.844; that for U13C G58A A70C was 0.817; that for A14C A42G G48A was not above 0.5. In the case of C29U U35G C62U it was not above 0.5.

In the case of U8C A36G G44A C46U, the yeast fitness stood at 0.674. Take A42C G63A: the yeast fitness amounted to 0.818. Consider C11G A37G G51C A57G C66U, for which the yeast fitness is not above 0.5. The value for C4G C34A was 0.762; that for G9C A70C was 0.866. The value for C4G C22U C34G A36U was not above 0.5; that for G10A C30G G68A was not above 0.5. For C27U G68U, the yeast fitness was 0.755. Regarding U19C A43U A69U, the yeast fitness was determined as 1.09.

With C5U G41A A42C G50C A70G, the yeast fitness was determined as 0.535. In the case of C5A C30A it was 0.767; in that of C22U C24G U35C G56C, not above 0.5; in that of C4G U8A G12A U35G, not above 0.5.

In the case of U3G C29A U35G G51A, the yeast fitness was not above 0.5.

Turning to A21U U32G G51C A70G, the yeast fitness is not above 0.5.

On to G38C G67A A69U, for which the yeast fitness came to 0.537. Turning to A14G A21U G23A A37U, the yeast fitness is not above 0.5. A21G C46U C55G: the yeast fitness was 0.603.

As to C11U A36U G48C, the yeast fitness came to 0.632. In the case of C5G G10A C29G it was not above 0.5; in that of C5A A20U A37G, not above 0.5; in that of G18A C34A C60A, not above 0.5. On to U7A G10A C33A A36C A69C, for which the yeast fitness is not above 0.5. Regarding A42G A57C U59C C61U, the yeast fitness was not above 0.5.

Consider G12C A20C A36G, for which the yeast fitness stood at 0.581.

On to C4G A37C, for which the yeast fitness is 0.773. In the case of C30A A40G A42U C62A it was not above 0.5; in that of C4G C11U A14G U32C, not above 0.5; in that of A20C C33A G41C C49G A70U, 0.575. On to U8A C22U, for which the yeast fitness is 0.634. Consider A21G A45U A69U, for which the yeast fitness is 1.07. The value for A15G G23A G50A A57C A65U was 0.6; that for C24U A45U A57C G68A was not above 0.5; that for C4U C60G was 0.671. As to C4U U16C A42G, the yeast fitness worked out at 0.72. Consider C24G A36U A40U C46G G48C, for which the yeast fitness was determined as 0.557. In the case of U32G C33U A37G it was not above 0.5; in that of C11G C34U A42C C61A A70U, not above 0.5. On to U26C G44A G68U, for which the yeast fitness came out at 0.533. In the case of A20C A21G C24U, the yeast fitness was 0.647.

Regarding C5A G18C, the yeast fitness turned out to be 0.569. The value for C24G A36G A42C C61U C62G was not above 0.5; that for U16G U54C was 0.704; that for C5A C22G C24G C31U A43U G48A A69U was 0.507. Take G39C C46U C49U G56A G68C: the yeast fitness was found to be 0.54. Consider C22G C31G C62U A70U, for which the yeast fitness is not above 0.5. Regarding G44A G52C, the yeast fitness is 0.504.

As to G12A G38C C46G C49G G51C C61U, the yeast fitness was not above 0.5. Take U2A U3C G6A G39A: the yeast fitness is not above 0.5. With C4U U8C A42C, the yeast fitness stood at 0.539. The value for C4G C30G C33A A70G was not above 0.5.

Take U19C C31A A69U: the yeast fitness was found to be 0.534. The value for U7C A14C A70C was 0.594; that for C4U C24U U28C C30A was 0.636; that for C33A A45U A70C was 0.512.

On to U7G A43G C46G A69U, for which the yeast fitness was not above 0.5.

Regarding C4G U64G, the yeast fitness turned out to be 0.671. The value for U8C C27U C66U A69U was not above 0.5; that for U26G C29G C62U A70G was 0.61.

Consider U3A C31U A36C A65U, for which the yeast fitness is not above 0.5. The value for G12A A43C was 0.855; that for A15C A21G C27G A69U was not above 0.5. As for U26A C27U C46G, the yeast fitness worked out at 1. With A14U C31U C34A U64A, the yeast fitness was not above 0.5. In the case of C5A C66A it was 0.679. Regarding U16A U54C C55G, the yeast fitness was not above 0.5. On to A15U U16A C27G C55U C62U G67C, for which the yeast fitness is not above 0.5. In the case of C5G C29A U59A it was not above 0.5. In the case of U8A G44C C66U it was not above 0.5; in that of A21G A43C C60G A69U, not above 0.5. For the variant C24U G25C C46U G50C, the yeast fitness is not above 0.5.

On to C49G C55U, for which the yeast fitness was determined as 0.692. The value for C11U C30U was 0.748.

Take C5G G48C C49U: the yeast fitness is 0.622. The value for A21G A42U was 0.839. In the case of C27G G39A C66U G68C it was 0.575; in that of C11G G23A C31U C33G C34U A36G, not above 0.5; in that of C22A G23A C33U C34G C55U, not above 0.5. In the case of G6U C34U C61U it was not above 0.5.

Regarding C5U A37U A57U A69C, the yeast fitness is not above 0.5. In the case of G39A C55U G68C A69G it was not above 0.5; in that of U8A U13A A14C U16A, not above 0.5; in that of C24A A45G U54C C62U, not above 0.5. In the case of G6A A20U it was 0.851; in that of U2G A45C G48A, 0.622; in that of U7C C33U G63A, 0.54. For C4U A45G A57C, the yeast fitness amounted to 0.585. As to C22G A70C, the yeast fitness was 0.963. Turning to G17C U26G G39C A40U C61U, the yeast fitness was not above 0.5.

U7G A36U A70U: the yeast fitness worked out at 0.544. For the variant C24U U35G C46A, the yeast fitness is not above 0.5.
